Hits are enriched below; roughly 1.4% of the tested compounds scored in any of these assays.
SIAE inh – human SIAE inhibitors, primary screen, biochemical, fluorescence polarization, FP-Rh probe, 1536-well HTS; Sialate O-acetylesterase (Homo sapiens), Q9HAT2; inhibition, % at 9.66 µM; 370,000 compounds, 0.69% hits; SIAE FP-Rh probe binding;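 active means inhibition above a cutoff: mean of compounds within the control limits plus 3 SD of those, cut at about 17% in these data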;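 further: 0% = plate median of compound wells and 100% = probe without SIAE protein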
ABHD4 inh – ABHD4 inhibitors, primary screen, biochemical, fluorescence polarization, mouse; (Lyso)-N-acylphosphatidylethanolamine lipase (Mus musculus), Q8VD66; purified mABHD4, FP-Rh probe fluorescence polarization; inhibition, % at 8.92 µM; 370,000 compounds, 0.54% hits; AID 720543, 2013;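 active means inhibition exceeding the mean over every tested compound plus 3 SD, cut at about 30% in these data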;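 further: 0% = plate median of compound wells and 100% = S159A mutant with DMSO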
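Assay system: mABHD4 protein; medium: HEPES pH 7.0, NaCl, Pluronic buffer; dosing: 8.92 µM, single dose; schedule: 45 min + 60 min at 25 °C; signal: FP readout, ex 525 nm / em 598 nm; read-out: normalized percent inhibition of probe labeling; repeats: single replicate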
HTRA1 inhibitor – HTRA1 serine protease inhibitors, primary screen, biochemical, fluorescence polarization, HTS; Q92743; recombinant HTRA1, FP-rhodamine activity-based probe; inhibition, % at 5.96 µM; 340,000 compounds, 0.5% hits; AID 504803, 2011; in the data active means inhibition above about 36%;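 further: 0% = enzyme with DMSO and 100% = wells lacking enzyme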
Target sequence (Q92743 whole entry, looked up): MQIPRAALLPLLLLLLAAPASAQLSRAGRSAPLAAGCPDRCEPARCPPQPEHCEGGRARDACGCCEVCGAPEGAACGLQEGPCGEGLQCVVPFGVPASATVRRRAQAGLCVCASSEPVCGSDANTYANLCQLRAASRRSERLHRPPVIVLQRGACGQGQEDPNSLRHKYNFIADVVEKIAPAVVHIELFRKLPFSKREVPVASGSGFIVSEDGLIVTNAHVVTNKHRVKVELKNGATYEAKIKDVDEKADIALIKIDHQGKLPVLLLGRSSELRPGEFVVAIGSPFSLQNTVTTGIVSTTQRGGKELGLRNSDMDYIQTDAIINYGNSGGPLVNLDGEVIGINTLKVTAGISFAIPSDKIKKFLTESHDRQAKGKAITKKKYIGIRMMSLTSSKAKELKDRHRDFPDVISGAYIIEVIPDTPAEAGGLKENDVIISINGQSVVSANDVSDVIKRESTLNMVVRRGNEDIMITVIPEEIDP
RBBP9 inh – human RBBP9 inhibitors, primary screen, biochemical, fluorescence polarization, FP-Rh probe, HTS | Serine hydrolase RBBP9 (Homo sapiens), O75884 | recombinant RBBP9 | inhibition, % at 7.94 µM | 220,000 compounds, 0.2% hits | AID 1515, 2009;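 active means inhibition above the campaign mean of all tested compounds plus 3 SD, cut at about 14% in these data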;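 further: plate controls were DMSO wells with RBBP9 for no effect and wells lacking RBBP9 protein for full effect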
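Test system – recombinant human RBBP9 · Input – RBBP9 2.5 µM in dispensing solution, pre-mixing · Medium – Tris buffer pH 8.0, NaCl, Pluronic · Schedule – preincubation 30 min plus labeling 45 min at 25 °C · Measured by – fluorescence polarization · Measure – % inhibition · Controls – DMSO and no-protein wells · Replicates – one well per compound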
Active calls of the source: *; · = not tested or not shown; ! = a repeat was not active.

SMILES	SIAE inh	ABHD4 inh	HTRA1 inhibitor	RBBP9 inh
C/C(=N\NC(=O)c1cc(O)cc(O)c1)c1ccc(NC(=O)Cc2ccccc2)cc1	24*	28	23	·
Nc1nc2c(ncn2[C@@H]2O[C@H](C(=O)N[C@@H](Cc3ccccc3)C(=O)NCC3CCCCC3)[C@@H](O)[C@H]2O)c(=O)[nH]1	-8	-1	·	·
COC(=O)[C@]12C[C@H](CC(=O)NCc3cccc(C(F)(F)F)c3)C(=O)N(Cc3cccc4ccccc34)C1=C[C@H](C1CCCC1)O[C@@H]2C	-6	-7	·	·
O=C(NCCc1ccc(Cl)cc1)c1ccc2c(c1)ncn2C1CCCCC1	-2	4	·	·
C=CCN1C(=O)/C(=C2/Sc3ccccc3N2CCCS(=O)(=O)O)SC1=S	3	36*	17	-4
Oc1c(Cl)cc(CN2CCCCC2)c2cccnc12	·	·	46*	·
COc1cc(/C=C2\SC(=O)N(c3ccc(Cl)cc3)C2=O)cc([N+](=O)[O-])c1O	8	37*	10	-3
C/C(=N/NC(=O)c1ccc(-c2ccccc2)cc1)c1cc(O)cc(O)c1	-1	-2	-7	·
CCn1c2ccccc2c2cc(NC(=O)CSc3nnc(-c4cccc(Cl)c4)o3)ccc21	27*	-4	-7	-11
On1onc2c3cc(-c4ccccc4)nc3ccc21	18*	-18	2	13
Nc1nc2ccccc2[nH]1	-3	4	2	·
Cc1ccc(NC(=S)/C(C#N)=C2/Nc3ccccc3S2)cc1	4	63*	1	·
Cc1ccc(S(=O)(=O)N2[C@@H](c3ccc(Cl)cc3)C(C(=O)OC(C)(C)C)=CC[C@H]2c2ccc(Cl)c(Cl)c2)cc1	0	-5	·	·
O=C(NCc1ccccc1)c1[nH]c(C(F)(F)F)nc1-c1ccccc1	3	5	·	·
COc1cc(C2Nc3cccc4cccc(c34)N2)ccc1O	54*	0	21	·
C[C@]12CC[C@@H]3c4cc(O)c(O)cc4CC[C@H]3[C@@H]1CC[C@@H]2O	-3	26	30	24*
COC(=O)c1c(-c2ccc(OC)cc2)sc2ccc(OC)cc12	5	-20	-33	·
OC(c1ccccc1)(c1nc(/C=C/c2ccccc2)cs1)C(F)(F)F (configuration not stated)	-14	-33	·	·
COc1cccc(C(=O)N[C@H](C(=O)N2CCC[C@H]2C(=O)NCc2ccccc2)C2CCCCC2)c1	-1	-2	·	·
CC(C)C(=O)N(c1ccc2oc(=O)sc2c1)S(=O)(=O)c1ccccc1	-31	6	6	-5
N#Cc1c(N)sc(=S)c2c1CCCCC2	3	35*	26	-10
CCc1[nH]nc2c1C(c1cccc(OC(=O)N3CCOCC3)c1)C(C#N)=C(N)O2 (configuration not stated)	25*	0	2	-9
COCOCCn1cc(CN2CCS(=O)(=O)N(Cc3ccc(-c4ccc(Cl)c(Cl)c4)cc3)C(C)C2=O)nn1 (configuration not stated)	-14	-31	-26	·
c1ccc(-c2nc3c(ccc4ccccc43)[nH]2)nc1	29*	7	36	-3
C/C(=N\N=c1/sc2ccccc2n1C)c1ccccn1	-2	-4	-2	13
SMILES	SIAE inh	ABHD4 inh	HTRA1 inhibitor	RBBP9 inh
OCCCNc1ncnc2c1ncn2[C@H]1CN(Cc2ccc3c(c2)OCO3)C[C@@H](CO)O1	0	-10	·	·
CC(=O)Nc1ccc(NC2=C/C(=N/S(=O)(=O)c3cccs3)c3ccccc3C2=O)cc1	13	34*	·	-2
O=[N+]([O-])c1ccc2c(c1)N([O-])C1(CCCCC1)[N+]2=O	13	53*	·	8
O=C(O)c1ccc(S(=O)(=O)/N=C2\C=C(Nc3ccccc3F)C(=O)c3ccccc32)cc1	8	58*	27	·
O=[N+]([O-])c1cc(CN2CCCC2)c2cccnc2c1O	·	·	54*	-7
CC(=O)OCCn1c(C)[n+](CCOC(C)=O)c2cc(Cl)c(Cl)cc21	6	6	2	-9
CCS(=O)(=O)c1ccc(N=Nc2ccc(O)c3ncccc23)c(OC)c1	4	22	47*	-3
Cc1ccc(NC(=O)[C@@H](Cc2ccccc2)NC(=O)[C@H]2O[C@@H](n3ccc(=O)[nH]c3=O)[C@H](O)[C@@H]2O)cc1C	0	-6	·	·
Cc1ccc(-n2sc3ccccc3c2=O)cc1	10	5	4	37*
O=C(CN1C(=O)S/C(=C\c2ccc(O)c([N+](=O)[O-])c2)C1=O)Nc1ccc(N2CCOCC2)cc1	6	6	5	·
O=C1c2cc(Br)ccc2N(Cc2ccc(Br)cc2)S(=O)(=O)C1c1cc(Cl)c(Cl)cc1[N+](=O)[O-] (configuration not stated)	·	·	53*	·
Cc1cc(C(=O)N/N=C/c2cc(Br)cc([N+](=O)[O-])c2O)c2ccccc2n1	14	44*	11	-7
O=C(CSc1nnnn1-c1ccc2c(c1)OCCO2)N1CCc2ccccc21	27*	11	-3	8
C/C(=N\Nc1nc2ccccc2[nH]1)c1ccc2c(c1)OCO2	10	24	19	2
O=c1[nH][nH]c2c(N=Cc3ccccc3O)ccc(F)c12	·	·	47*	4
COc1ccc2c(c1)c(=O)oc1c(C)c(OCc3cc(C(=O)O)oc3C)ccc12	-3	32*	-8	2
CC(C)c1ccc(S(=O)(=O)/N=C2\C=C(NS(=O)(=O)c3ccccc3)C(=O)c3ccccc32)cc1	8	51*	9	·
Cc1cc(NS(=O)(=O)c2ccc(Nc3nc(-c4ccc(O)cc4)cs3)cc2)no1	-3	42*	-1	-9
O=C(COc1ccc2ccc(=O)oc2c1)NC1CCCC1	-3	3	2	·
CN1/C(=C\C=Nc2ccc3ccccc3c2)C(C)(C)c2ccccc21	·	·	-22	0
CC(C)(C)N(Cc1cn(Cc2ccccc2)nn1)S(=O)(=O)c1ccc(F)cc1Br	-2	-4	·	·
Cc1cc(Nc2cccc(Cl)c2)nc(NCc2ccccc2)n1	24*	19	-29	-5
COc1cccc(CNc2nc(NCc3ccccc3)nc3ccsc23)c1	12	28	·	·
O=C(COc1ccc2ccccc2c1)Nc1cccc(C(=O)Nc2ccccc2C(=O)O)c1	-89	-149	-116	-28
COC(=O)C1CCN(C(=O)CCn2nnc(-c3cccs3)n2)CC1	4	-1	·	·
N#Cc1c(N)sc2c1CCCCCC2	14	8	8	-13
O=C(/C=C/[C@H]1O[C@@H](n2ccc(=O)[nH]c2=O)[C@H](O)[C@@H]1O)NC1CCN(Cc2ccccc2)C1 (some centres not stated)	-2	2	·	·

Screening results (PubChem)
